These results are taken from ChEMBL document CHEMBL3774374, “The Effect of Small Molecules on Sterol Homeostasis: Measuring 7-Dehydrocholesterol in Dhcr7-Deficient Neuro2a Cells and Human Fibroblasts” (J Med Chem, 2016).

Structures are written as SMILES. Activity calls are given as the source filed them. The rule behind the calls is not given here.

In data set [1] the test system is N2a. Briefly: Increase in 7-DHC levels in Dhcr7-deficient mouse Neuro2a cells at 200 nM after 24 hrs by LC-MS analysis. The data set is classed as functional, cell-based. The essentials: (§1)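 384-well screen: Dhcr7-deficient Neuro2a cells (13000/well, 0.5% FBS) with compound at 20 or 200 nM (five wells each), 24 h at 37 °C. Cells counted after Hoechst imaging, then methanol lysis with d7-7-DHC standard, PTAD derivatization 20 min at RT, UPLC-MS SRM (7-DHC 560→365). Read-out is pg 7-DHC per cell.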

The test system of data set [2] is N2a. Briefly: Increase in 7-DHC levels in mouse Neuro2a cells at 100 nM by LC-MS analysis. The data set is classed as functional. The essentials: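 Control Neuro2a cells in 96-well plates, treated at 1, 10 and 100 nM. 7-DHC measured by PTAD derivatization and UPLC-MS against deuterated 7-DHC standard; n > 3.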
The subject of data set [3] is N2a. In words: Decrease in lanosterol levels in mouse Neuro2a cells by LC-MS analysis. It is filed as functional, cell-based. In short, it runs like this:
(§2)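 Control Neuro2a cells (10000/well, 0.5% FBS) on compound, 24 h. Hoechst cell count, then methanol lysis with labelled standards (d7-7-DHC, 13C3-desmosterol, 13C3-lanosterol), PTAD derivatization 20 min at RT, UPLC-MS SRM. GC-MS of silylated extract for further sterols.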

Data set [4] deals with N2a. Briefly: Decrease in desmosterol levels in mouse Neuro2a cells by LC-MS analysis. The data set is classed as functional, cell-based. In short, it runs like this: as §2
Data set [5] has as its target T1, 3-beta-hydroxysteroid-Delta(8),Delta(7)-isomerase (Mus musculus) (UniProt P70245).
T1 sequence (whole entry): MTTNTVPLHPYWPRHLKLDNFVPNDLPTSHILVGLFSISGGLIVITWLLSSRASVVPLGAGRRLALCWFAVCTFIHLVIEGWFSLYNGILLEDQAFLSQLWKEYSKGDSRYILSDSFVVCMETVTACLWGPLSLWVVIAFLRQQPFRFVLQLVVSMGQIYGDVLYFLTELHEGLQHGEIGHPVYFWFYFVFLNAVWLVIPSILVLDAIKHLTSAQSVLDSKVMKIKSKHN
In words: Inhibition of delta 8-7 isomerase in mouse Neuro2a cells assessed as decrease in 7-DHC levels at 1 uM by LC-MS/GC-MS analysis. The data set is classed as cell-based. The essentials: as §2

Data set [6] concerns the target T1, 3-beta-hydroxysteroid-Delta(8),Delta(7)-isomerase (Mus musculus). In words: Inhibition of delta 8-7 isomerase in Dhcr7-deficient mouse Neuro2a cells assessed as increase in zymosterol levels at 1 uM by LC-MS/GC-MS analysis. The data set is classed as cell-based. In short, it runs like this: (§3)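 Follow-up (verification) assay in 96-well plates, run as the 384-well screen, in triplicate, at varying compound concentrations. Cells counted by Hoechst imaging, washed with PBS, then lysed in MeOH with BHT/TPP and isotope standards (d7-Chol, d7-7-DHC, 13C3-Des, 13C3-Lan). Sterols derivatised with PTAD for 20 min at RT and quantified by C18 UPLC-MS (SRM). Remaining sample silylated with BSTFA and run on GC-MS, quantified against d7-Chol.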

For a further data set, the system named is Fibroblast. Briefly: Decrease in cholesterol levels in human SLOS fibroblasts at 10 nM after 5 days by LC-MS/GC-MS analysis. The data set is classed as functional, cell-based. The essentials:
(§4)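 SLOS patient skin fibroblasts (passage 8–20) grown in 96-well plates in delipidated serum with compound for 5 days; three different SLOS lines. Sterols quantified by PTAD-derivatized UPLC-MS plus GC-MS; 7-DHC expressed as percentage of untreated cells.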

For data set [7], the target named is T2, Delta(24)-sterol reductase (Mus musculus) (UniProt Q8VCH6).
T2 sequence (whole entry): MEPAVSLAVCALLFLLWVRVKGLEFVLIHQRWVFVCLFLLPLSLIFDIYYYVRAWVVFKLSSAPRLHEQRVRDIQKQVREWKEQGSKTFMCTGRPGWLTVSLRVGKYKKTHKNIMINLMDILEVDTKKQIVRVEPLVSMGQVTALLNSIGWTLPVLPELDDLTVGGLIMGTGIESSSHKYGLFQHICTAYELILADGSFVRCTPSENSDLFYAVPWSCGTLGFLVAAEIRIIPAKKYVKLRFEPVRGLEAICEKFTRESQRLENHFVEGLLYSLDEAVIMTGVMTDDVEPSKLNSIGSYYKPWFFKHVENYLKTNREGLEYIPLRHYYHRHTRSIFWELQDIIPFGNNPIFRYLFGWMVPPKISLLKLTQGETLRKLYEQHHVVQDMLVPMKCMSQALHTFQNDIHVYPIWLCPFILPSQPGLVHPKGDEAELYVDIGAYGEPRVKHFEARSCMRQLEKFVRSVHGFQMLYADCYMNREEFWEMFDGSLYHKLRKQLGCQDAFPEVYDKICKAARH
In words: Inhibition of DR24 in Dhcr7-deficient mouse Neuro2a cells assessed as decrease in 7-DHC levels at 200 nM after 24 hrs by LC-MS analysis. It is filed as cell-based. In short, it runs like this:
as §1

Data set [8] deals with T1, 3-beta-hydroxysteroid-Delta(8),Delta(7)-isomerase (Mus musculus). Briefly: Inhibition of delta 8-7 isomerase in Dhcr7-deficient mouse Neuro2a cells assessed as decrease in 7-DHC levels at 20 nM after 24 hrs by LC-MS analysis. The data set is classed as cell-based. In short, it runs like this: (§5)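 384-well screen: Dhcr7-deficient Neuro2a cells (13000/well) dispensed in 0.5% FBS medium onto predeposited compound (five wells each at 20 and 200 nM) and incubated 24 h at 37 °C. Nuclei Hoechst-stained and counted by automated imaging. Cells lysed in MeOH with deuterated and 13C standards, then derivatised with PTAD for 20 min at RT. 7-DHC measured by isocratic UPLC-MS (SRM) and expressed as pg per cell; DMSO wells served as controls.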

Data set [9] concerns the target T3, Delta(24)-sterol reductase (Homo sapiens) (UniProt Q15392).
T3 sequence (whole entry): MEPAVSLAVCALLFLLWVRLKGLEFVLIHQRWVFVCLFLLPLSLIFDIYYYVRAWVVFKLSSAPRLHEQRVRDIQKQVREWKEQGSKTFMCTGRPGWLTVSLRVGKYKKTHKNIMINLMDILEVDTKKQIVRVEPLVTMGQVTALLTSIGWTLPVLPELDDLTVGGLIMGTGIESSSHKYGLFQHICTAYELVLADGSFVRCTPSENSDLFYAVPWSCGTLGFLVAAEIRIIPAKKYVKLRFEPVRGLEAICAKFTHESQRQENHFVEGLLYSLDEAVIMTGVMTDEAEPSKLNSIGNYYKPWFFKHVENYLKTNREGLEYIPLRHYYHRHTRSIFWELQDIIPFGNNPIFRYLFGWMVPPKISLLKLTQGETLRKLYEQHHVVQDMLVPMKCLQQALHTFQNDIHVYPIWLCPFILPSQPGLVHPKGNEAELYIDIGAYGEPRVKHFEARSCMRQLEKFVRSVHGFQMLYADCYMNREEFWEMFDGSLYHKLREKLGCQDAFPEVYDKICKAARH
In words: Inhibition of DR24 in human SLOS fibroblasts assessed as decrease in 7-DHC levels at 10 nM after 5 days by LC-MS/GC-MS analysis. In short, it runs like this: as §4

The target of data set [10] is T1, 3-beta-hydroxysteroid-Delta(8),Delta(7)-isomerase (Mus musculus). Briefly: Inhibition of delta 8-7 isomerase in Dhcr7-deficient mouse Neuro2a cells assessed as decrease in cholesterol levels at 1 uM by LC-MS/GC-MS analysis. The data set is classed as cell-based. The essentials: as §3
Data set [11] addresses T2, Delta(24)-sterol reductase (Mus musculus). In words: Inhibition of DR24 in Dhcr7-deficient mouse Neuro2a cells assessed as decrease in 7-DHC levels at 20 nM after 24 hrs by LC-MS analysis. It is filed as cell-based. In short, it runs like this: as §1
For data set [12], the target named is T1, 3-beta-hydroxysteroid-Delta(8),Delta(7)-isomerase (Mus musculus). In words: Inhibition of delta 8-7 isomerase in Dhcr7-deficient mouse Neuro2a cells assessed as increase in zymostenol levels at 1 uM by LC-MS/GC-MS analysis. It is filed as cell-based. The essentials:
as §3

Data set [13] shares this target. Briefly: Inhibition of delta 8-7 isomerase in Dhcr7-deficient mouse Neuro2a cells assessed as decrease in 7-DHC levels at 200 nM after 24 hrs by LC-MS analysis. The data set is classed as cell-based. The essentials:
as §5

The target of data set [14] is 3-beta-hydroxysteroid-Delta(8),Delta(7)-isomerase (Homo sapiens) (UniProt Q15125). In words: Inhibition of delta 8-7 isomerase in human SLOS fibroblasts assessed as decrease in 7-DHC levels at 10 nM after 5 days by LC-MS/GC-MS analysis. The essentials:
as §4

The target in data set [15] is T1, 3-beta-hydroxysteroid-Delta(8),Delta(7)-isomerase (Mus musculus). In words: Inhibition of delta 8-7 isomerase in Dhcr7-deficient mouse Neuro2a cells assessed as decrease in 7-DHC levels at 1 uM by LC-MS/GC-MS analysis. It is filed as cell-based. In short, it runs like this:
(§6)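 Dhcr7-deficient Neuro2a cells (13000/well, 0.5% FBS medium) on predeposited compound, 24 h at 37 °C. Hoechst-stained and imaged to count cells. Lysed in methanol containing isotope-labelled sterol standards, derivatized with PTAD 20 min at RT, then isocratic C18 UPLC-MS/SRM. Remaining extract silylated with BSTFA for GC-MS, quantified against d7-cholesterol. Follow-up runs in triplicate.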

Data set [16] in a line: Cytotoxicity against human SLOS fibroblasts at 5 uM after 5 days by Cell Titer assay. The data set is classed as cell-based. Particulars: fibroblast, 120 h.
Data set [17] concerns the target T2, Delta(24)-sterol reductase (Mus musculus). In words: Inhibition of DR24 in mouse Neuro2a cells assessed as decrease in 7-DHC levels at 1 uM by LC-MS/GC-MS analysis. It is filed as cell-based. In short, it runs like this:
as §2

For data set [18] the target is unchanged. Briefly: Inhibition of DR24 in Dhcr7-deficient mouse Neuro2a cells assessed as decrease in 7-DHC levels at 1 uM by LC-MS/GC-MS analysis. It is filed as cell-based. In short, it runs like this:
as §6

Sequence of 3-beta-hydroxysteroid-Delta(8),Delta(7)-isomerase (Homo sapiens) (Q15125 whole entry): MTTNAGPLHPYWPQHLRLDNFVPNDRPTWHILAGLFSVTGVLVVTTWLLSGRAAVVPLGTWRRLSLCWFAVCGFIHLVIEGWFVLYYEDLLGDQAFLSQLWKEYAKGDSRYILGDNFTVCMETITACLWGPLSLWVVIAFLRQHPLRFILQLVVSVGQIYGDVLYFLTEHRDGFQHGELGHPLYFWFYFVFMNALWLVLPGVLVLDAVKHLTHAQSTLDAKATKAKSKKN

On to `O=C1CCc2ccc(OCCCCN3CCN(c4cccc(Cl)c4Cl)CC3)cc2N1` [ARIPIPRAZOLE], for which the outcome in the data set on N2a [1], in the data set on N2a [3] and in the data set on N2a [4] was Active. The “fold change (FC)” value in the data set with N2a [2] came out at 40.

In the case of `CCN(CC)CCOc1ccc(C(=C(Cl)c2ccccc2)c2ccccc2)cc1` [CLOMIPHENE], the “Activity (decrease in 7-DHC levels)” value in data set [5] is “Active”. In addition, the inhibition entry in data set [6], in data set [7], in [8], in [9], in [10] and in [11] was “Active” throughout. Besides, the inhibition result in data set [12], in data set [13], in data set [14], in data set [15] and in [18] was “Active” in each case. Besides, the outcome in the data set on Fibroblast was inactive. In data set [16], the Activity entry was “Non-toxic”. The “Decrease in 7-DHC levels (active/inactive call)” value in data set [17] is “Active”.
